Measurements from ChEMBL document CHEMBL4396869, “Design and Synthesis of Selective Phosphodiesterase 4D (PDE4D) Allosteric Inhibitors for the Treatment of Fragile X Syndrome and Other Brain Disorders” (J Med Chem, 2019).
The source made the active and inactive calls. The calls are words filed in the database; no cut-off is given here.

Tests used:
Mus musculus = assay: Memory enhancement effect in ICR mouse assessed as improvement in novel object discrimination at 0.3 to 30 mg/kg, po administered via gavage measured for 5 mins by open field test; type: functional, organism-based
Summary of the method: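 Male ICR mice (25–30 g), dosed by oral gavage in 5% DMSO, 5% Solutol in PBS. Three phases in an open field box: 10 min habituation on day 1, 5 min training with identical objects on day 2, 5 min test with familiar and novel objects on day 3 (24 h delay). Exploration times recorded; discrimination index d2 = (b − a)/(a + b).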

[1] = Stability in human liver microsomes assessed as parent compound remaining at 1 uM measured after 30 mins by LC-MS/MS analysis; type: ADME, Microsome; conditions: read-out: Stability
Summary of the method: (§1)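 Liver microsome stability run by a contract lab using standard protocols. Parent compound remaining measured after 30 min incubation.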

[2] = Stability in dog liver microsomes assessed as parent compound remaining at 1 uM measured after 30 mins by LC-MS/MS analysis; type: ADME, Canis lupus familiaris, Microsome; conditions: read-out: Stability; summary of the method: as §1
[3] = Stability in rat liver microsomes assessed as parent compound remaining at 1 uM measured after 30 mins by LC-MS/MS analysis; type: ADME, Microsome; conditions: read-out: Stability; summary of the method: as §1
[4] = Permeability across apical to basal side in MDCK-MDR1 cells; type: ADME, cell-based, Canis lupus familiaris; conditions: dog
Summary of the method: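 Cellular permeability in MDCK-MDR1 cells, apical-to-basal and basal-to-apical, run by a contract lab using standard protocols. Efflux ratio taken as B-A/A-B.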

[5] = Protein binding in dog plasma; type: ADME, cell-free, Canis lupus familiaris; conditions: read-out: PPB
Cytochrome P450 3A4 = Cytochrome P450 3A4 (Homo sapiens, UniProt P08684); assay: Inhibition of CYP3A4 (unknown origin) by fluorescence-based assay; type: ADME
Summary of the method: (§2)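 CYP inhibition run with a fluorescent substrate by a contract laboratory under standard protocols; IC50 reported.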

Cytochrome P450 2C19 = Cytochrome P450 2C19 (Homo sapiens, UniProt P33261); assay: Inhibition of […] (unknown origin) by fluorescence-based assay; type: ADME; summary of the method: as §2
Cytochrome P450 2D6 = Cytochrome P450 2D6 (Homo sapiens, UniProt P10635); assay: Inhibition of CYP2D6 (unknown origin) by fluorescence-based assay; type: ADME; summary of the method: as §2
[6] = Inhibition of recombinant human His6-tagged PDE4D3 UCR1 S54D mutant expressed in baculovirus infected Sf9 insect cells using cAMP as substrate preincubated for 5 to 10 mins followed by substrate addition and measured for 10 mins by yeast myokinase/pyruvate kinase/lactate dehydrogenase-coupled fluorescence assay relative to control
[7] = Oral bioavailability in C57Bl6 mouse; type: ADME, organism-based; conditions: in vivo
[8] = Half life in C57Bl6 mouse; type: ADME; conditions: in vivo
[9] = Cmax in ICR mouse at 0.3 mg/kg, po; type: ADME, organism-based; design: dose 0.3 mg/kg, route oral; conditions: in vivo
[10] = Oral bioavailability in dog; type: ADME, organism-based, Canis lupus familiaris; conditions: in vivo
[11] = Toxicity in rat assessed as pulmonary effect up to 60 mg/kg, po; type: organism-based; conditions: in vivo
[12] = Cardiovascular toxicity in dog at 100 mg/kg, po; type: organism-based, Canis lupus familiaris; conditions: in vivo
[13] = Toxicity in dog assessed as tremor at 100 mg/kg, po; type: organism-based, Canis lupus familiaris; conditions: in vivo
Cynomolgus monkey = assay: Induction of emesis in cynomolgus monkey up to 50 mg/kg, po; type: organism-based, Macaca fascicularis; conditions: in vivo
[14] = biological target: Dual specificity calcium/calmodulin-dependent 3',5'-cyclic nucleotide phosphodiesterase 1A (Homo sapiens, UniProt P54750); assay: Inhibition of recombinant human full length N-terminal GST-tagged PDE1A5 expressed in baculovirus infected Sf9 insect cells using FAM-cAMP as substrate measured after 1 hr by fluorescence assay; conditions: sf9, 1 h
[15] = biological target: Dual specificity calcium/calmodulin-dependent 3',5'-cyclic nucleotide phosphodiesterase 1C (Homo sapiens, UniProt Q14123); assay: Inhibition of recombinant human N-terminal GST-tagged PDE1C (2 to 634 residues) expressed in baculovirus infected Sf9 insect cells using FAM-cAMP as substrate measured after 1 hr by fluorescence assay; conditions: sf9, 1 h
[16] = biological target: cGMP-inhibited 3',5'-cyclic phosphodiesterase 3A (Homo sapiens, UniProt Q14432); assay: Inhibition of recombinant human N-terminal His/GST-tagged PDE3A (669 to 1141 residues) expressed in baculovirus infected Sf9 insect cells using cAMP as substrate
[17] = biological target: cGMP-inhibited 3',5'-cyclic phosphodiesterase 3B (Homo sapiens, UniProt Q13370); assay: Inhibition of recombinant N-terminal GST-tagged human PDE3B (592-end residues) expressed in baculovirus infected Sf9 cells using FAM-cAMP as substrate incubated for 60 mins by fluorescence assay; conditions: sf9, 1 h
[18] = biological target: T1, 3',5'-cyclic-AMP phosphodiesterase 4A (Homo sapiens, UniProt P27815); assay: Inhibition of recombinant N-terminal GST-tagged human PDE4A10 (2 to 825 residues) expressed in baculovirus infected Sf9 cells using FAM-cAMP as substrate incubated for 60 mins by fluorescence assay; conditions: sf9, 1 h
[19] = biological target: T1, 3',5'-cyclic-AMP phosphodiesterase 4A; assay: Inhibition of recombinant N-terminal GST tagged human PDE4A4B (2 to end residues) expressed in Sf9 cells using FAM-cAMP as substrate incubated for 60 mins by fluorescence assay; conditions: sf9, 1 h
[20] = biological target: 3',5'-cyclic-AMP phosphodiesterase 4D (Homo sapiens, UniProt Q08499); assay: Inhibition of recombinant human full length N-terminal GST-tagged PDE4D3 expressed in baculovirus infected Sf9 cells using FAM-cAMP as substrate incubated for 60 mins by fluorescence assay; conditions: sf9, 1 h
[21] = Inhibition of recombinant human N-terminal GST-tagged PDE4D7 (2 to 748 residues) expressed in baculovirus infected Sf9 cells using FAM-cAMP as substrate incubated for 60 mins by fluorescence assay; conditions: sf9, 1 h
[22] = biological target: Cone cGMP-specific 3',5'-cyclic phosphodiesterase subunit alpha' (Homo sapiens, UniProt P51160); assay: Inhibition of recombinant human N-terminal GST-tagged PDE6C expressed in baculovirus infected Sf9 cells using FAM-cGMP as substrate incubated for 60 mins by fluorescence assay; conditions: sf9, 1 h
[23] = biological target: 3',5'-cyclic-AMP phosphodiesterase 7B (Homo sapiens, UniProt Q9NP56); assay: Inhibition of recombinant human N-terminal GST-tagged/C-terminal His-tagged PDE7B (109 to end residues) expressed in baculovirus infected Sf9 cells using FAM-cAMP as substrate incubated for 60 mins by fluorescence assay; conditions: sf9, 1 h
[24] = biological target: High affinity cAMP-specific and IBMX-insensitive 3',5'-cyclic phosphodiesterase 8A (Homo sapiens, UniProt O60658); assay: Inhibition of recombinant human full length N-terminal GST-tagged PDE8A1 expressed in baculovirus infected Sf9 cells using FAM-cAMP as substrate incubated for 60 mins by fluorescence assay; conditions: sf9, 1 h

T1 sequence (P27815 whole entry, the tested form may be a part): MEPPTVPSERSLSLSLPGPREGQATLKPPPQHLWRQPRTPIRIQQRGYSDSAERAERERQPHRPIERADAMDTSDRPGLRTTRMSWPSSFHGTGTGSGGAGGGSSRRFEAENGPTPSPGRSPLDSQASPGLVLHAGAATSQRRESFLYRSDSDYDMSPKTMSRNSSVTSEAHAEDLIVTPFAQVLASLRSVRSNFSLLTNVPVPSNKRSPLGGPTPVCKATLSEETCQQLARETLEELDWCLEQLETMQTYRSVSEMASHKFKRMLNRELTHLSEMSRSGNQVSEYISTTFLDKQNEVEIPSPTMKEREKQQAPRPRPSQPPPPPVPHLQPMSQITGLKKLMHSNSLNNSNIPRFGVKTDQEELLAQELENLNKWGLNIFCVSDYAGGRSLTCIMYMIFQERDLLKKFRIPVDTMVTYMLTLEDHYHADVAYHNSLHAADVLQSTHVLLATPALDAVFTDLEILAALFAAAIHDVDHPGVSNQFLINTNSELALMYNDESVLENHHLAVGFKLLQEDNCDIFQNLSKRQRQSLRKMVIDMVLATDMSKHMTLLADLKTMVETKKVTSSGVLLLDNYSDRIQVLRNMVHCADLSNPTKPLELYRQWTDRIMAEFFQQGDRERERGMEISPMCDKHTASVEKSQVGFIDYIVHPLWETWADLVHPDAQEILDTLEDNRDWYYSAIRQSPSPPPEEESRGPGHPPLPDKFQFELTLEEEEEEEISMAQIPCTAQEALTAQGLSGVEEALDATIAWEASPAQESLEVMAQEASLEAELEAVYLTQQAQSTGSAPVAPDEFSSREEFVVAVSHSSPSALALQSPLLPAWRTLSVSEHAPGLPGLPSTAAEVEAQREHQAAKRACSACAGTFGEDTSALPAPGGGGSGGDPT
Sequence of 3',5'-cyclic-AMP phosphodiesterase 4D (Q08499 whole entry, the tested form may be a part): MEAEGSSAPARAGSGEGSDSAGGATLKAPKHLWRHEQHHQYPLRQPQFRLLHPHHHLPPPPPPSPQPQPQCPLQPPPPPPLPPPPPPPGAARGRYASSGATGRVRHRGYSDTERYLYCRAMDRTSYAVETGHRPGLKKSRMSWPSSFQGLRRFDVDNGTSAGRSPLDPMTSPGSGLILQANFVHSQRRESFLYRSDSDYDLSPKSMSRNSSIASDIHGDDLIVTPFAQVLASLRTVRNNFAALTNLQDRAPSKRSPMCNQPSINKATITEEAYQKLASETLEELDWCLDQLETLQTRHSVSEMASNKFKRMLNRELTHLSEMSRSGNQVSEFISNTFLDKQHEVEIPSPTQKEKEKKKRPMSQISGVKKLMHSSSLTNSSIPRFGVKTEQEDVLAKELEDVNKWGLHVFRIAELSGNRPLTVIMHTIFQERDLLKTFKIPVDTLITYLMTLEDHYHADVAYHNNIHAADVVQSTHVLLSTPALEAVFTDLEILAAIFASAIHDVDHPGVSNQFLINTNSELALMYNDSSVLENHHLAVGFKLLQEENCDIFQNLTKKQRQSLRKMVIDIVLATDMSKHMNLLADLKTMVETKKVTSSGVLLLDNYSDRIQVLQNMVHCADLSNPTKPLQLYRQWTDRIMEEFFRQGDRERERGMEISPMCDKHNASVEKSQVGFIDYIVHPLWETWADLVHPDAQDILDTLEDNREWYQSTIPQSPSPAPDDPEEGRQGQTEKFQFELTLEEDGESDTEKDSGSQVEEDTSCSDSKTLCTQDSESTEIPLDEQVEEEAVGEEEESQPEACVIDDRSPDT
Sequence of Dual specificity calcium/calmodulin-dependent 3',5'-cyclic nucleotide phosphodiesterase 1A (P54750 whole entry, the tested form may be a part): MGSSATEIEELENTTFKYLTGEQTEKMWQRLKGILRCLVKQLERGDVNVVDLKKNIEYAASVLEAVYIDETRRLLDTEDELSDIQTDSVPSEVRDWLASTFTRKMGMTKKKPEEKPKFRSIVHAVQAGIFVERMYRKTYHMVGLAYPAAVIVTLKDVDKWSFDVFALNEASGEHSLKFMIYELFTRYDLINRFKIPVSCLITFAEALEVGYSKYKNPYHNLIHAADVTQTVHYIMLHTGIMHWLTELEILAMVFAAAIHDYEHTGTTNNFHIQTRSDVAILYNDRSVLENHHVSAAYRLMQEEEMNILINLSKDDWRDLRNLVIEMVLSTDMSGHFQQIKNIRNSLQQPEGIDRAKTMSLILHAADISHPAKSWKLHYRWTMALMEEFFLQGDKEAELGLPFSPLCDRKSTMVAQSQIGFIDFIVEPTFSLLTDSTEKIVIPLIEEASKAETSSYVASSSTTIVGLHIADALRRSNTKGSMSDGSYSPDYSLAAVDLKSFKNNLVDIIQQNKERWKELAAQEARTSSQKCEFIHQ
Sequence of Cytochrome P450 2C19 (P33261 whole entry): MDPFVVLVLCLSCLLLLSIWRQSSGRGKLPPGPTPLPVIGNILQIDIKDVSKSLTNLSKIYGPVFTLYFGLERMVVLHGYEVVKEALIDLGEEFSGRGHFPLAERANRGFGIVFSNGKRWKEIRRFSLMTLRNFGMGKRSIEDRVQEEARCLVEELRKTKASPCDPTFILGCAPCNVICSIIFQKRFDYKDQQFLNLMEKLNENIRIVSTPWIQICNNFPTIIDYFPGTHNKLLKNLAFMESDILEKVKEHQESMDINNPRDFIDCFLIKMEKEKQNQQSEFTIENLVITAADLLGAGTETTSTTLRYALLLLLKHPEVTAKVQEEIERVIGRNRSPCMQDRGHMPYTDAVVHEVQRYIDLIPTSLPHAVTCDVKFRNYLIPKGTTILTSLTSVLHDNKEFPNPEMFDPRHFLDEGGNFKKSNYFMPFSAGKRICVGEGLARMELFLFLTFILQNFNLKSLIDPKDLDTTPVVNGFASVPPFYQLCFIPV
Sequence of Cytochrome P450 3A4 (P08684 whole entry): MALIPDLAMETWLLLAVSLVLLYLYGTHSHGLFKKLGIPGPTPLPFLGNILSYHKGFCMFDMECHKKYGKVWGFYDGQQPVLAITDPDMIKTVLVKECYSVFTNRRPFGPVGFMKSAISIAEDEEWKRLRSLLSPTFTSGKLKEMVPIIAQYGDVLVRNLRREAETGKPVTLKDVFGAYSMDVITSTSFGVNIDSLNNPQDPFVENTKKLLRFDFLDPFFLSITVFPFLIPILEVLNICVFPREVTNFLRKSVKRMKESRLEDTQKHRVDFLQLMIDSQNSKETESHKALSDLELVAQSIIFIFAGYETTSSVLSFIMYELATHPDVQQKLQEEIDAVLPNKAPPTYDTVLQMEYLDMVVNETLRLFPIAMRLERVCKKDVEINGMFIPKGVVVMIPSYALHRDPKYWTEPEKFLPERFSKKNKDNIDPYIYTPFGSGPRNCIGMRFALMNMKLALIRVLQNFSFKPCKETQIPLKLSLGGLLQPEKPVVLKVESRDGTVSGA
Sequence of Dual specificity calcium/calmodulin-dependent 3',5'-cyclic nucleotide phosphodiesterase 1C (Q14123 whole entry, the tested form may be a part): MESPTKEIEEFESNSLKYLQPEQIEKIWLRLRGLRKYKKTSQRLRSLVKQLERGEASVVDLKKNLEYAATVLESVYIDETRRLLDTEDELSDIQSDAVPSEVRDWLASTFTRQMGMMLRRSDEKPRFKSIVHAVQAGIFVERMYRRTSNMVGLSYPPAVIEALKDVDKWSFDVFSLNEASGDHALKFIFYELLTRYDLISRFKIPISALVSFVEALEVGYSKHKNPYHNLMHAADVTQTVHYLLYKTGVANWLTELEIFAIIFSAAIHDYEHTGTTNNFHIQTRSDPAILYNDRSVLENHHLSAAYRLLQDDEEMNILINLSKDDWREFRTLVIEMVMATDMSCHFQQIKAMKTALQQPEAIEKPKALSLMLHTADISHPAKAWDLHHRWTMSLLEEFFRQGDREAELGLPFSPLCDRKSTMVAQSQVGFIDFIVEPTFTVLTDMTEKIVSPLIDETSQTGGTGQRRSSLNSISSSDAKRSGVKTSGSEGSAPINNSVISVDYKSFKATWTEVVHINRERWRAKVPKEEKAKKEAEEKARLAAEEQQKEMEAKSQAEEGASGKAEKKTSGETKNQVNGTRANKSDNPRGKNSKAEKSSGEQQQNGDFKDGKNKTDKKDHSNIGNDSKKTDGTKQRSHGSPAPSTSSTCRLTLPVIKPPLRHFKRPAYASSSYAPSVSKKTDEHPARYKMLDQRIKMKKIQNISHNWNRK
Sequence of 3',5'-cyclic-AMP phosphodiesterase 7B (Q9NP56 whole entry): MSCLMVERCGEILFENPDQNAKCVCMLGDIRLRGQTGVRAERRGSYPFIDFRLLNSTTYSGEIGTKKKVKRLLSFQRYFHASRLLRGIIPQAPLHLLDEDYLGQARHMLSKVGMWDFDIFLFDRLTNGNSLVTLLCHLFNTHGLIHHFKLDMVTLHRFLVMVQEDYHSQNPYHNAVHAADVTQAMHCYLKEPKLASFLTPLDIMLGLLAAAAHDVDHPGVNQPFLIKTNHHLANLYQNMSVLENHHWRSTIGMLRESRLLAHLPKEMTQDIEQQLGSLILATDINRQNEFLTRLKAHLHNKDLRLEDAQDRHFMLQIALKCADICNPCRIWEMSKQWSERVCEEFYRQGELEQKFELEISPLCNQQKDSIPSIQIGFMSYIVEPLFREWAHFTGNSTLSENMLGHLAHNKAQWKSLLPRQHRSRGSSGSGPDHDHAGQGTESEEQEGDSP
Sequence of Cytochrome P450 2D6 (P10635 whole entry): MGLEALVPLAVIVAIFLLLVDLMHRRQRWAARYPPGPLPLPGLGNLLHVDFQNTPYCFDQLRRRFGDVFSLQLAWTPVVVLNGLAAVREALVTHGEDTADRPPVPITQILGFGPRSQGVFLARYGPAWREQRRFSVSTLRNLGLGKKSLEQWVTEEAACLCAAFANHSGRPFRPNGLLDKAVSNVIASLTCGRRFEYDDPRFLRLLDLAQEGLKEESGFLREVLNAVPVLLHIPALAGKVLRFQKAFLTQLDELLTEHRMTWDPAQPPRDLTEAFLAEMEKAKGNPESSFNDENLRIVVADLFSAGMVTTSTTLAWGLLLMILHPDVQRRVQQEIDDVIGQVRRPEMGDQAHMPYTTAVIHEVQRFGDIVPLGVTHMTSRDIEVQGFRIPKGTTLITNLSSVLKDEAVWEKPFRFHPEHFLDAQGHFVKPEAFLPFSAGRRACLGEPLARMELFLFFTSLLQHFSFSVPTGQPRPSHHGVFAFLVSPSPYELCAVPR

Structure (SMILES): O=C(O)Cc1ccc(Cc2cc(-c3cccc(Cl)c3)nc(C(F)(F)F)c2)cc1 [ZATOLMILAST]
- Activity (Mus musculus): Active
- remaining at 0.5 h, 1 µM [1]: 88 to 100%
- remaining at 0.5 h, 1 µM [2]: 88 to 100%
- remaining at 0.5 h, 1 µM [3]: 88 to 100%
- permeability [4]: 53 ×10⁻⁶ cm/s
- fraction unbound [5]: 0.002 to 0.005
- IC50 (Cytochrome P450 3A4): 15 µM
- IC50 (Cytochrome P450 2C19): 43 µM
- IC50 (Cytochrome P450 2D6): > 100 µM
- Imax [6]: 89%
- F [7]: 82%
- half-life [8]: 10 to 12 h
- Cmax [9]: 153 ng/mL
- bioavailability [10]: 80 to 100%
- Activity [11]: Non-Toxic
- Activity [12]: Non-Toxic
- Activity [13]: Toxic
- Activity (Cynomolgus monkey): Non-Toxic
- inhibition (INH) [14]: Not Active
- inhibition (INH) [15]: Not Active
- inhibition (INH) [16]: Not Active
- inhibition (INH) [17]: Not Active
- inhibition (INH) [18]: Not Active
- inhibition (INH) [19]: Not Active
- inhibition (INH) [20]: Not Active
- inhibition (INH) [21]: Not Active
- inhibition (INH) [22]: Not Active
- inhibition (INH) [23]: Not Active
- inhibition (INH) [24]: Not Active
